Measurements collected from several papers.
Lines come from different studies, so protocols differ.
Organism: Mycolicibacterium smegmatis
Read-out: microbial growth

Compound	assay	system	setting	MIC
CC[C@@H](CO)NCCN[C@@H](CC)CO	resazurin	ATCC607	72 h	0.39 µg/mL
CC(C)=CCC/C(C)=C/CNCCOc1cccc2ccccc12	–	–	–	12 µg/mL
CO[C@H]1/C=C/O[C@@]2(C)Oc3c(C)c(O)c4c(O)c(c(/C=N/N5CCN(C)CC5)c(O)c4c3C2=O)NC(=O)/C(C)=C\C=C\[C@H](C)[C@H](O)[C@@H](C)[C@@H](O)[C@@H](C)[C@H](OC(C)=O)[C@@H]1C	–	–	–	2 µg/mL
O=C(Nc1ncc([N+](=O)[O-])s1)c1ccccn1	agar dilution	MC^2155	–	100 µM
CC1(C)S[C@@H]2[C@H](NC(=O)[C@H](N)c3ccccc3)C(=O)N2[C@H]1C(=O)O	resazurin	MC^2155	24 h	50 µg/mL
C[C@@H]([C@H](N)C(=O)N[C@H](C(=O)O)[C@H]1O[C@@H](n2ccc(=O)[nH]c2=O)[C@H](O)[C@@H]1O)[C@H](O)c1ccc(O)cn1	resazurin	ATCC607	72 h	> 50 µg/mL
CO[C@H]1/C=C/O[C@@]2(C)Oc3c(C)c(O)c4c(O)c(c(/C=N/N5CCN(C)CC5)c(O)c4c3C2=O)NC(=O)/C(C)=C\C=C\[C@H](C)[C@H](O)[C@@H](C)[C@@H](O)[C@@H](C)[C@H](OC(C)=O)[C@@H]1C	broth dilution	–	–	162 µM
CC(C)=CCC/C(C)=C/CNCCCOC1C2CC3CC(C2)CC1C3 (stereo not drawn)	–	–	–	6.2 µg/mL
CO[C@H]1/C=C/O[C@@]2(C)Oc3c(C)c(O)c4c(O)c(c(/C=N/N5CCN(C)CC5)c(O)c4c3C2=O)NC(=O)/C(C)=C\C=C\[C@H](C)[C@H](O)[C@@H](C)[C@@H](O)[C@@H](C)[C@H](OC(C)=O)[C@@H]1C	agar dilution	–	–	> 25 µg/mL
CC(C)=CCC/C(C)=C/COCC(=O)NC1C2CC3CC(C2)CC1C3 (stereo not drawn)	–	–	–	25 µg/mL
COC1C(C(OC2OC(C(=O)NC3CCCCNC3=O)=CC(O)C2O)C(N)=O)OC(n2ccc(=O)[nH]c2=O)C1OC (stereo not drawn)	broth dilution	ATCC607	–	> 200 µg/mL
CNC(=O)c1cc(Oc2ccc(NC(=O)Nc3ccc(Cl)c(C(F)(F)F)c3)cc2)ccn1	–	MC2155	–	50 µM
